Test results published in ChEMBL document CHEMBL1772990, “Biomimetic syntheses and antiproliferative activities of racemic, natural (-), and unnnatural (+) glyceollin I” (2011).

Legend:
[1] = Antiproliferative activity against estrogen receptor-deficient human NCI-ADR-RES cells incubated with 0.003 nM of estradiol and 0.01 nM of testosterone after 48 hrs by sulforhodamine B assay in presence of 5% fetal bovine serum; format: functional
In short: (§1)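 Low-E2 condition: MCF7 and NCI-ADR-RES cells were precultured at least 4 days in RPMI with 5% FBS and no NuSerum, then seeded in it at 3500 and 6000 cpw. MCF12A cells were seeded at 1600 cpw in their maintenance medium (DMEM/F-12 with insulin, hydrocortisone, EGF, cholera toxin, 5% FBS). Agents were added in 5% FBS RPMI. After 48 h, growth was read by sulforhodamine B OD versus 0.25% DMSO controls, with GI50 from a Hill fit.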

[2] = test system: MCF7; assay: Antiproliferative activity against human MCF7 cells expressing estrogen receptor incubated with 0.06 nM of estradiol and 0.07 nM of testosterone after 48 hrs by sulforhodamine B assay in presence of fetal bovine serum and NuSerum; format: functional; details: MCF7, 48 h
In short: (§2)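 Sulforhodamine B growth assay with 48 h agent exposure at 37 °C in 5% CO2. Seeding densities were preset to give exponential growth with final OD below 2.0. Percent growth was taken from OD versus matched vehicle-only (0.25% DMSO) controls. GI50 came from a Hill equation fit, with values averaging eight sets of duplicate wells across a concentration range.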

[3] = Antiproliferative activity against estrogen receptor-deficient human NCI-ADR-RES cells incubated with 100 nM of estradiol and 0.07 nM of testosterone after 48 hrs by sulforhodamine B assay in presence of fetal bovine serum and NuSerum; format: functional
In short: (§3)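 High-E2 condition: cells were seeded as for the intermediate-E2 tests. Agents were added in 5% FBS/5% NuSerum medium with E2 added to give 100 nM final during exposure. After 48 h at 37 °C in 5% CO2, sulforhodamine B staining gave percent of matched 0.25% DMSO vehicle-control growth. GI50 came from a Hill equation fit, averaging eight sets of duplicate wells.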

[4] = Antiproliferative activity against estrogen receptor-deficient human NCI-ADR-RES cells incubated with 0.06 nM of estradiol and 0.07 nM of testosterone after 48 hrs by sulforhodamine B assay in presence of fetal bovine serum and NuSerum; format: functional; in short: as §2
[5] = test system: MCF7; assay: Antiproliferative activity against human MCF7 cells expressing estrogen receptor incubated with 0.003 nM of estradiol and 0.01 nM of testosterone after 48 hrs by sulforhodamine B assay in presence of 5% fetal bovine serum; format: functional; details: MCF7, 48 h; in short: as §1
[6] = test system: MCF7; assay: Antiproliferative activity against human MCF7 cells expressing estrogen receptor incubated with 100 nM of estradiol and 0.07 nM of testosterone after 48 hrs by sulforhodamine B assay in presence of fetal bovine serum and NuSerum; format: functional; details: MCF7, 48 h; in short: as §3
[7] = test system: MCF-12A; assay: Antiproliferative activity against estrogen receptor-deficient human MCF12A cells incubated with 0.003 nM of estradiol and 0.01 nM of testosterone after 48 hrs by sulforhodamine B assay in presence of 5% fetal bovine serum; format: functional; in short: as §1
[8] = test system: MCF-12A; assay: Antiproliferative activity against estrogen receptor-deficient human MCF12A cells incubated with 0.06 nM of estradiol and 0.07 nM of testosterone after 48 hrs by sulforhodamine B assay in presence of fetal bovine serum and NuSerum; format: functional; in short: as §2
[9] = test system: PC-3; assay: Antiproliferative activity against androgen receptor-deficient human PC3 cells incubated with 0.6 nM of estradiol and 0.7 nM of testosterone after 48 hrs by sulforhodamine B assay; format: functional; details: PC-3, 48 h; in short: as §2
[10] = test system: DU-145; assay: Antiproliferative activity against androgen receptor-deficient human DU145 cells incubated with 0.6 nM of estradiol and 0.7 nM of testosterone after 48 hrs by sulforhodamine B assay; format: functional; details: DU-145, 48 h; in short: as §2
[11] = test system: LNCaP; assay: Antiproliferative activity against human LNCAP cells expressing androgen receptor incubated with 0.6 nM of estradiol and 0.7 nM of testosterone after 48 hrs by sulforhodamine B assay; format: functional; in short: as §2
[12] = test system: MCF-12A; assay: Antiproliferative activity against estrogen receptor-deficient human MCF12A cells incubated with 100 nM of estradiol and […] of testosterone after 48 hrs by sulforhodamine B assay in presence of fetal bovine serum and NuSerum

| Compound | GI50 [2] [µM] | GI50 [5] [µM] | GI50 [6] [µM] | GI50 [9] [µM] | GI50 [10] [µM] | GI50 [11] [µM] | GI50 [1] [µM] | GI50 [3] [µM] | GI50 [4] [µM] | GI50 [7] [µM] | GI50 [8] [µM] | GI50 [12] [µM] |
| --- | --- | --- | --- | --- | --- | --- | --- | --- | --- | --- | --- | --- |
| C[C@]12CC[C@@H]3c4ccc(O)cc4C[C@@H](CCCCCCCCC[S+]([O-])CCCC(F)(F)C(F)(F)F)[C@H]3[C@@H]1CC[C@@H]2O (some centres undefined) [FULVESTRANT] | 158 | < 0.01 | 794 | > 100 | > 100 | 398 | > 100 | > 100 | > 100 | > 100 | > 100 | > 100 |
| CC1(C)C=Cc2c(ccc3c2OCC2(O)c4ccc(O)cc4OC32)O1 (racemic) | 20 | 17.4 | 18.2 | 32.4 | 29.5 | 12.9 | 41.7 | 45.7 | 37.2 | 47.9 | 45.7 | 51.3 |
| CC1(C)C=Cc2c(ccc3c2OC[C@]2(O)c4ccc(O)cc4O[C@H]32)O1 | 24 | 22.9 | 21.4 | 47.9 | 57.5 | 27.5 | 42.7 | 30.2 | 44.7 | 38 | 38.9 | 46.8 |
| CCC(=C(c1ccc(O)cc1)c1ccc(OCCN(C)C)cc1)c1ccccc1 | 1.91 | 1.41 | 3.47 | 7.59 | 10.7 | 8.32 | 4.47 | 7.76 | 6.17 | 3.31 | 3.89 | 3.24 |
| O=c1c(-c2ccc(O)cc2)coc2cc(O)cc(O)c12 [GENISTEIN] | 45.7 | 61.7 | 52.5 | 42.7 | 50.1 | 38.9 | 32.4 | 26.9 | 17 | 32.4 | 21.9 | 30.2 |

Further lines, with some results ahead:

| GI50 [2] [µM] | GI50 [5] [µM] | GI50 [6] [µM] | GI50 [9] [µM] | GI50 [10] [µM] | GI50 [11] [µM] | Compound | GI50 [1] [µM] | GI50 [3] [µM] | GI50 [4] [µM] | GI50 [7] [µM] | GI50 [8] [µM] | GI50 [12] [µM] |
| --- | --- | --- | --- | --- | --- | --- | --- | --- | --- | --- | --- | --- |
| 13.8 | 13.2 | 15.1 | 30.9 | 36.3 | 11.5 | CC1(C)C=Cc2c(ccc3c2OC[C@@]2(O)c4ccc(O)cc4O[C@@H]32)O1 [GLYCEOLLIN I] | 24.5 | 29.5 | 30.2 | 33.1 | 27.5 | 38 |
| 2.95 | 2.29 | 5.62 | 11 | 13.8 | 10 | CC/C(=C(\c1ccccc1)c1ccc(OCCN(C)C)cc1)c1ccccc1 [TAMOXIFEN] | 5.75 | 11.5 | 9.55 | 5.75 | 6.92 | 5.75 |
